In PubChem BioAssay AID504338 (NMMLSC, 2011):
Active and inactive are the calls of the source.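 The calls were made as follows: active = GFP response vs DMSO above 150% with enough events counted; inconclusive = fewer than 70 events counted for a yeast strain; inactive = the rest.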

assay: yeast TOR reporter LAP4-GFP retest – cell-based, third cherry pick, flow cytometry, confirmation (AID 504338);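 also: ratio to plate DMSO wells so 100% equals DMSO level rather than 0%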; conditions: S. cerevisiae LAP4-GFP strain, 3 h, at 10 µM, stronger effect = higher value
Outline: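 Material: Saccharomyces cerevisiae strain expressing LAP4-GFP fusion protein / Compound: 10 µM, one concentration / Incubation: compound exposure for 3 h at 30 °C / Detection: high-throughput flow cytometry of GFP, single-cell scatter gate / Measure: median GFP fluorescence as percent of plate DMSO-well average / Benchmarks: rapamycin 400 ng/mL high, DMSO low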

Structure (SMILES)	GFP response vs DMSO
CN(C)C(=O)Oc1ccc(Cl)c2cccnc12	106% (inactive)
CCN1CCN(c2ncnc3ccc(Br)cc23)CC1	108% (inactive)
CN1CCN(c2ncnc3ccc(Br)cc23)CC1	107% (inactive)
C/C(O)=C(\C#N)C(=O)Nc1cc(Br)ccc1Br	106% (inactive)
Cc1ccc2c(c1N)C(=O)c1ccccc1C2=O	104% (inactive)
CN(C)C(=O)Oc1ccnc2cc(Cl)ccc12	107% (inactive)
